According to ChEMBL document CHEMBL5344428, “Discovery, Crystallographic Studies, and Mechanistic Investigations of Novel Phenylalanine Derivatives Bearing a Quinazolin-4-one Scaffold as Potent HIV Capsid Modulators” (J Med Chem, 2023):

Tests used:
[1] = Cytotoxicity against human MT4 cells assessed as reduction in cell viability; assay type: toxicity, cell-based
Method in brief: (§1)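 Uninfected MT-4 cells were exposed to compound, and viability was read by the MTT method. […] Each value was run in at least triplicate and averaged from at least three independent experiments.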

[2] = tested on: Human immunodeficiency virus 2; test: Antiviral activity against HIV-2 ROD infected in human MT4 cells assessed as protection against virus induced cytopathic effect; assay type: functional, organism-based; settings: Human immunodeficiency virus 2, ROD
Method in brief: (§2)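 MT-4 cells were infected with HIV-1 IIIB or HIV-2 ROD, and cell viability was read by MTT. […] Each value was run in at least triplicate and averaged from at least three independent experiments.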

[3] = Selectivity index, ratio of CC50 for cytotoxicity against human MT4 cells to EC50 for antiviral activity against HIV1 IIIB infected in human MT4 cells; assay type: toxicity, cell-based; settings: read-out: Ratio CC50/EC50
Method in brief: (§3)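 SI is CC50 divided by EC50. CC50 comes from MTT viability of uninfected MT-4 cells. EC50 comes from MTT-read protection of MT-4 cells infected with HIV-1 IIIB or HIV-2 ROD. Each value was run in at least triplicate.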

[4] = Selectivity ratio of EC50 for antiviral activity against HIV1 IIIB infected in human MT4 cells to EC50 for antiviral activity against HIV2 ROD infected in human MT4 cells; assay type: toxicity, cell-based
Method in brief: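 Ratio is EC50 against HIV-1 IIIB divided by EC50 against HIV-2 ROD. Both EC50 values come from MTT-read protection of infected MT-4 cells.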

[5] = Selectivity index, ratio of CC50 for cytotoxicity against human MT4 cells to EC50 for antiviral activity against HIV2 ROD infected in human MT4 cells; assay type: toxicity, cell-based; settings: read-out: Ratio CC50/EC50; method in brief: as §3
[6] = tested on: Human immunodeficiency virus 1; test: Antiviral activity against HIV-1 IIIB infected in human MT4 cells assessed as protection against virus induced cytopathic effect; assay type: functional, organism-based; settings: Human immunodeficiency virus 1, IIIB; method in brief: as §2
[7] = tested on: Human immunodeficiency virus 2; test: Antiviral activity against HIV2 ROD infected in human MT4 cells assessed as reduction in virus induced cytopathic effect measured after 5 days by MTT assay; assay type: functional, organism-based; settings: Human immunodeficiency virus 2, ROD, MT4, 120 h; method in brief: as §2
[8] = tested on: Human immunodeficiency virus 1; test: Antiviral activity against HIV1 IIIB infected in human MT4 cells assessed as reduction in virus induced cytopathic effect measured after 5 days by MTT assay; assay type: functional, organism-based; settings: Human immunodeficiency virus 1, IIIB, MT4, 120 h; method in brief: as §2
[9] = Cytotoxicity against human MT4 cells assessed as reduction in cell viability incubated for 5 days by MTT assay; assay type: toxicity, cell-based; settings: MT4 cells, time 5 day; method in brief: as §1

Row | SMILES | CC50 [1] [µM] | EC50 [2] [µM] | selectivity ratio [3] | Ratio EC50 [4] | selectivity ratio [5] | EC50 [6] [µM] | EC50 [7] [µM] | EC50 [8] [µM] | CC50 at 120 h [9] [µM]
1 | COc1ccc(N(C)C(=O)[C@H](Cc2cc(F)cc(F)c2)NC(=O)CN2CCN(S(=O)(=O)c3ccc(F)cc3)CC2)cc1 | 19.2 | 0.36 | 24.3 | 2.19 | 53.3 | 0.79 | – | – | –
2 | COc1ccc(N(C)C(=O)[C@H](Cc2cc(F)cc(F)c2)NC(=O)CN2CCN(S(=O)(=O)c3ccc(Cl)cc3)CC2)cc1 | 9.05 | 0.44 | 9.73 | 2.11 | 20.6 | 0.93 | – | – | –
3 | COc1ccc(N(C)C(=O)[C@H](Cc2cc(F)cc(F)c2)NC(=O)CN2CCN(S(=O)(=O)c3cccc(F)c3)CC2)cc1 | > 202 | 0.12 | > 843 | 2 | > 1690 | 0.24 | – | – | –
4 | COc1ccc(N(C)C(=O)[C@H](Cc2cc(F)cc(F)c2)NC(=O)CN(Cc2ccc(C#N)cc2)C(=O)Cc2ccc(B3OC(C)(C)C(C)(C)O3)cc2)cc1 | – | – | 3 | 1.09 | 3 | – | 16.2 | 17.7 | 52.4
5 | COc1ccc(-n2c(SCc3cncs3)nnc2[C@H](Cc2ccccc2)NC(=O)Cc2c(C)[nH]c3ccccc23)cc1 | – | – | 38 | 0.23 | 9 | – | 3.98 | 0.9 | 33.9
6 | COc1ccc(N(C)C(=O)[C@H](Cc2cc(F)cc(F)c2)NC(=O)CN(Cc2ccc(C#N)cc2)C(=O)Cc2c[nH]c3ccc(F)cc23)cc1 | – | – | 9 | 2.97 | 26 | – | 5.81 | 17.2 | 148
7 | COC(=O)c1ccc(C(=O)Nc2ccn(CC(=O)N[C@@H](Cc3ccccc3)C(=O)N(C)c3ccc(OC)cc3)c(=O)c2)cc1 | – | – | 5.04 | 1.25 | 6.31 | – | 15.2 | 19.1 | 96.2
8 | COc1ccc(N(C)C(=O)[C@H](Cc2cc(F)cc(F)c2)NC(=O)CN(CC2CCCCC2)C(=O)Cn2nc(C(F)(F)F)cc2C)cc1 | – | – | 2 | 1.22 | 2 | – | 24.9 | 30.3 | 45.7
9 | COc1ccc(N(C)C(=O)[C@H](Cc2cc(F)cc(F)c2)NC(=O)CN(Cc2ccccc2)C(=O)Cc2c(C)[nH]c3ccccc23)cc1 | – | – | 10 | 0.42 | 4 | – | 6.52 | 2.77 | 28.6
10 | COc1ccc(-n2c([C@H](Cc3ccccc3)NC(=O)CN3CCN(S(=O)(=O)c4ccc(N)cc4)CC3)nc3ccccc3c2=O)cc1 | – | – | > 291 | 4.27 | > 1250 | – | 0.15 | 0.64 | > 187
11 | COc1ccc(C(=O)Nc2ccn(CC(=O)N[C@@H](Cc3ccccc3)C(=O)N(C)c3ccc(OC)cc3)c(=O)c2)cc1 | – | – | 1.79 | 2.78 | 4.98 | – | 10.7 | 29.6 | 53.1
12 | COc1ccc(N(C)C(=O)[C@H](Cc2ccccc2)NC(=O)Cn2ccc(NC(=O)c3ccc(C)cc3)cc2=O)cc1 | – | – | 2.28 | 1.25 | 2.85 | – | 20.5 | 25.6 | 58.3
13 | COc1ccc(N(C)C(=O)[C@H](Cc2cc(F)cc(F)c2)NC(=O)CN2CCN(C(=O)Cc3c[nH]c4ccccc34)CC2=O)cc1 | – | – | 1.97 | 1.67 | 3.28 | – | 17.6 | 29.4 | 57.8
14 | COc1ccc(-n2c([C@H](Cc3cc(F)cc(F)c3)NC(=O)CN3CCN(S(=O)(=O)c4ccc([N+](=O)[O-])cc4)CC3)nc3cc(Cl)ccc3c2=O)cc1 | – | – | > 278 | 1.48 | > 403 | – | 0.4 | 0.59 | > 163
15 | COC(=O)CSc1nnc([C@H](Cc2ccccc2)NC(=O)Cc2c(C)[nH]c3ccccc23)n1-c1ccc(OC)cc1 | – | – | 27 | 0.46 | 12 | – | 6.59 | 3.01 | 82.3
16 | COc1ccc(N(C)C(=O)[C@H](Cc2ccccc2)NC(=O)Cn2ccc(NC(=O)c3cccc(F)c3)cc2=O)cc1 | – | – | 3.26 | 2.87 | 9.36 | – | 6.59 | 18.9 | 61.6
17 | COc1ccc(-n2c([C@H](Cc3ccccc3)NC(=O)CN3CCN(S(=O)(=O)c4ccc(N)cc4)CC3)nc3cc(Cl)ccc3c2=O)cc1 | – | – | > 291 | 6.1 | > 1740 | – | 0.1 | 0.61 | > 178
18 | COc1ccc(N(C)C(=O)[C@H](Cc2ccccc2)NC(=O)CN2CCN(C(=O)Cc3c[nH]c4ccc(OC)cc34)CC2=O)cc1 | – | – | 7.15 | 0.86 | 6.15 | – | 16.9 | 14.6 | 104
19 | COc1ccc(N(C)C(=O)[C@H](Cc2cc(F)cc(F)c2)NC(=O)CN2CCN(C(=O)Cc3c[nH]c4ccc(F)cc34)CC2=O)cc1 | – | – | 2.78 | 1.16 | 3.23 | – | 5.07 | 5.89 | 16.4
20 | COc1ccc(N(C)C(=O)[C@H](Cc2cc(F)cc(F)c2)NC(=O)Cn2ccc(N)cc2=O)cc1 | – | – | > 49.6 | 0.34 | > 17.1 | – | 15.6 | 5.36 | > 266
21 | COC(=O)CCSc1nnc([C@H](Cc2ccccc2)NC(=O)Cc2c(C)[nH]c3ccccc23)n1-c1ccc(OC)cc1 | – | – | > 19 | 0.59 | > 11 | – | 19.2 | 11.4 | > 214
22 | COc1ccc(-n2c([C@H](Cc3cc(F)cc(F)c3)NC(=O)CN3CCN(S(=O)(=O)c4ccc([N+](=O)[O-])cc4)CC3)nc3cc(F)ccc3c2=O)cc1 | – | – | > 338 | 1.4 | > 481 | – | 0.35 | 0.49 | > 167
23 | COc1ccc(N(C)C(=O)[C@H](Cc2cc(F)cc(F)c2)NC(=O)CN(Cc2ccc(F)cc2)C(=O)Cc2ccc(B3OC(C)(C)C(C)(C)O3)cc2)cc1 | – | – | 6 | 0.89 | 5 | – | 13.2 | 11.7 | 65.4
